The test system of experiment [1] is SQ20B. Briefly: Cytotoxicity against human SQ20B cells after 72 hrs by MTT assay. Format: functional, cell-based. The method in brief: (§1)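 Monolayer culture in RPMI with 10% fetal calf serum, 2 mM glutamine, penicillin/streptomycin, 37 °C, humidified 5% CO2, checked for Mycoplasma. Cells seeded at 2 × 10³/well; after drug exposure, 0.4 mg/ml MTT for 4 h at 37 °C. Formazan dissolved in DMSO, absorbance read at 560 nm. Untreated cells served as positive control, drug medium without cells as negative control.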
For orientation: Formazan colour is commonly taken as a measure of viable cells.

Experiment [2] relates to COLO 205. The experiment can be described thus: Cytotoxicity against human COLO205 cells after 72 hrs by MTT assay. The class given is functional, cell-based. The method, boiled down:
as §1

Experiment [3] has as its target T1, mTORC1 (Homo sapiens) (UniProt P42345+Q8N122+Q9BVC4). The experiment can be described thus: Inhibition of mTORC1 in human SK-HEP1 cells assessed as reduction of 4-EBP1 phosphorylation at 0.1 to 8 uM after 24 hrs by Western blotting. The class given is cell-based. The method in brief:
(§2)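 Membranes were blocked in 5% milk/0.05% Tween 20-PBS and probed overnight with primary antibody against p-S6, p-4EBP1 or p-Akt (S473). Detection used HRP secondary antibody and enhanced chemiluminescence.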
For orientation: Immunoblotting shows a protein as a band on a membrane.

Experiment [4] deals with T1, mTORC1 (Homo sapiens). Briefly: Inhibition of mTORC1 in human SK-HEP1 cells assessed as reduction of S6 phosphorylation at 0.1 to 8 uM after 24 hrs by Western blotting. The class given is cell-based. The method in brief: as §2
Experiment [5] addresses T1, mTORC1 (Homo sapiens). Briefly: Inhibition of mTORC1 in human COLO205 cells assessed as reduction of S6 phosphorylation at 0.1 to 8 uM after 24 hrs by Western blotting. Format: cell-based. Particulars: COLO 205. The method, boiled down:
as §2

The target of experiment [6] is T1, mTORC1 (Homo sapiens). The experiment can be described thus: Inhibition of mTORC1 in human COLO205 cells assessed as reduction of 4-EBP1 phosphorylation at 0.1 to 8 uM after 24 hrs by Western blotting. Format: cell-based. The conditions noted are these: COLO 205. The method in brief:
as §2

Experiment [7] deals with T1, mTORC1 (Homo sapiens). Briefly: Inhibition of mTORC1 in human SK-HEP1 cells assessed as AKT phosphorylation at Ser473 at 0.1 to 8 uM after 24 hrs by Western blotting. The class given is cell-based. The method in brief: as §2
Experiment [8] has as its system HOP-62. Briefly: Cytotoxicity against human HOP62 cells after 72 hrs by MTT assay. Format: functional, cell-based. The method, boiled down:
as §1

The target in experiment [9] is T1, mTORC1 (Homo sapiens). The experiment can be described thus: Inhibition of mTORC1 in human COLO205 cells assessed as AKT phosphorylation at Ser473 at 0.1 to 8 uM after 24 hrs by Western blotting. Format: cell-based. The conditions noted are these: COLO 205. The method in brief: as §2

34 compounds from ChEMBL document CHEMBL3286102, “Benzofuran derivatives as anticancer inhibitors of mTOR signaling” (Eur J Med Chem, 2014) can be followed below.

Broadly, the IC50 is the concentration that inhibits the measured activity by half. Low values mean greater potency, high ones weaker potency.

Calls of active or inactive are those of the source. The rule behind the calls is not given here.

T1 sequence (Q8N122 whole entry, looked up, other chains not shown): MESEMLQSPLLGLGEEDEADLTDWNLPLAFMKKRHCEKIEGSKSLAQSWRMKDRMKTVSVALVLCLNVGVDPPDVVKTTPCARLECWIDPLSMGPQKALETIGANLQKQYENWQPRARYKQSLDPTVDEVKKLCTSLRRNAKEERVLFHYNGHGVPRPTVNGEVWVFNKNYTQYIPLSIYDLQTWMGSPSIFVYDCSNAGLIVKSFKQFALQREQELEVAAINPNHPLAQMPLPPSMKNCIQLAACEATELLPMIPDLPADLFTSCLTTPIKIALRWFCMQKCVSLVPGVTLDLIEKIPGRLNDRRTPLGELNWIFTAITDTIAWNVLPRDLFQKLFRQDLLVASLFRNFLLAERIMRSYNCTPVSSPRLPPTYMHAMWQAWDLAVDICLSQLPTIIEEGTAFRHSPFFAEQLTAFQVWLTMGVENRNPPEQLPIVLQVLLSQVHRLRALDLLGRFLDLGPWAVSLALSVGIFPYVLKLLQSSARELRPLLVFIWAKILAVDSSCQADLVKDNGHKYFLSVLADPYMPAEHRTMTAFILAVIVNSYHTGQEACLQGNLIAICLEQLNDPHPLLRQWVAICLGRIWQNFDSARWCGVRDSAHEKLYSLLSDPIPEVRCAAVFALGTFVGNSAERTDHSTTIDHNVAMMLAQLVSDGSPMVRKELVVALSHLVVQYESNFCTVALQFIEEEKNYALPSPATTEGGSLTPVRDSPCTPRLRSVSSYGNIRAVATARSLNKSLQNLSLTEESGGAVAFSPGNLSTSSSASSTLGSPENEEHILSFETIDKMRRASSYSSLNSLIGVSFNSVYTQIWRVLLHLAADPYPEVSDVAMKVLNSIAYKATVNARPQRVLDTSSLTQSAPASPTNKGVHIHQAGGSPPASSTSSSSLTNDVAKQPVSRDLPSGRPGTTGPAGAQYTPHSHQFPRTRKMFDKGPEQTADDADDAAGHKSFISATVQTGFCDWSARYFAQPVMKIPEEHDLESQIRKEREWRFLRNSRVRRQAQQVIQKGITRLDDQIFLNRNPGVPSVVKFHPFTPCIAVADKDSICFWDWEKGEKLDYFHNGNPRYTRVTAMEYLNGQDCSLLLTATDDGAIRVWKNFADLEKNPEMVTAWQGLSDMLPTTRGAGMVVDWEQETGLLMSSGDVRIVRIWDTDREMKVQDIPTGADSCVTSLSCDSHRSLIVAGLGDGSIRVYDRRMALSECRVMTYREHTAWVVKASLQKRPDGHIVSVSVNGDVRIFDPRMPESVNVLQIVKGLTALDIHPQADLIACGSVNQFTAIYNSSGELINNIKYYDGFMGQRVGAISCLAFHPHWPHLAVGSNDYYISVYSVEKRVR
T1 sequence (Q9BVC4 whole entry, looked up, other chains not shown): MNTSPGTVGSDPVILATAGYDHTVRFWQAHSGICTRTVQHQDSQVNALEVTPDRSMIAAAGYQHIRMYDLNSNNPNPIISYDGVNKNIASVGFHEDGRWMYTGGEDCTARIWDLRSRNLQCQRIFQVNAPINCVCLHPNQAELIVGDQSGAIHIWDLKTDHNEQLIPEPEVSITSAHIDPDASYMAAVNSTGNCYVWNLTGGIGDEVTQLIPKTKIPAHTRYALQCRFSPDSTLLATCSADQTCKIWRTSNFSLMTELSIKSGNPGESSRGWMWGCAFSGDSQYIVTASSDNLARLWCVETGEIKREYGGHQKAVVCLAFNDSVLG

Consider `COc1ccc(-c2cc3c(CN4CCC(N5CCCCC5)CC4)c(O)ccc3o2)cc1`, for which half-maximal inhibition in [1] (IC50) required 850 nM.
The same measure, in the same setting: with `Cc1c(-c2ccccc2)oc2ccc(O)c(CN3CCC(N4CCCCC4)CC3)c12` the figure was 1200 nM; with `Oc1ccc2cc(-c3ccccc3)oc2c1CN1CCC(N2CCCCC2)CC1`, 11000 nM.
Still for that read-out and setting: to `Oc1ccc2oc(-c3ccc(Cl)cc3)cc2c1CN1CCC(N2CCCCC2)CC1` belongs 860 nM; to `Oc1ccc2oc(-c3ccc4ccccc4c3)cc2c1CN1CCC(N2CCCCC2)CC1`, 2800 nM; to `CCOC(=O)c1c(-c2ccccc2)oc2ccc(O)c(CN3CCC(N4CCCCC4)CC3)c12`, 1500 nM.
As for `CO[C@H]1C[C@@H]2CC[C@@H](C)[C@@](O)(O2)C(=O)C(=O)N2CCCC[C@H]2C(=O)O[C@H]([C@H](C)C[C@@H]2CC[C@@H](OCCO)[C@H](OC)C2)CC(=O)[C@H](C)/C=C(\C)[C@@H](O)[C@@H](OC)C(=O)[C@H](C)C[C@H](C)/C=C/C=C/C=C/1C` [EVEROLIMUS], the midpoint of inhibition in [1], the IC50, lay at 7300 nM. Besides, the result in experiment [2] was Active. For the same compound, the inhibition result in experiment [3], in [4], in experiment [5] and in [6] was “Active” each time. In addition, the inhibition entry in [7] and in experiment [9] was “inactive” in each case. Also, in experiment [8], the outcome was inactive.
In turn, `Cn1c(-c2ccccc2)cc2c(CN3CCC(N4CCCCC4)CC3)c(O)ccc21` gave an IC50 in experiment [1] of 19000 nM.
On the same count and under the same terms, to `Oc1ccc2oc(-c3cccs3)cc2c1CN1CCC(N2CCCCC2)CC1` belongs 2700 nM; to `Oc1ccc2oc(-c3ccccc3Cl)cc2c1CN1CCC(N2CCCCC2)CC1`, 2600 nM.
Turning to `O=S(=O)(Nc1ccc2oc(-c3ccccc3)cc2c1CN1CCC(N2CCCCC2)CC1)C(F)(F)F`, it took 2100 nM to reach half-maximal inhibition in [1] (IC50).
On the same count and under the same terms, with `Oc1ccc2occ(-c3ccccc3)c2c1CN1CCC(N2CCCCC2)CC1` the figure was 11000 nM.
Regarding `COc1cccc2cc(-c3nc([C@H]4CC[C@H](C(=O)O)CC4)n4ncnc(N)c34)[nH]c12`, the result in experiment [2] and in experiment [8] was Active.
In experiment [1], `O=S(=O)(Oc1ccc2oc(-c3ccccc3)cc2c1CN1CCC(N2CCCCC2)CC1)C(F)(F)F` registered an IC50 of 2800 nM.
Same read-out and setting: to `Oc1ccc2oc(-c3cccc4ccccc34)cc2c1CN1CCC(N2CCCCC2)CC1` belongs 860 nM.
`CO[C@H]1C[C@@H]2CC[C@@H](C)[C@@](O)(O2)C(=O)C(=O)N2CCCC[C@H]2C(=O)O[C@H]([C@H](C)C[C@@H]2CC[C@@H](O)[C@H](OC)C2)CC(=O)[C@H](C)/C=C(\C)[C@@H](O)[C@@H](OC)C(=O)[C@H](C)C[C@H](C)/C=C/C=C/C=C/1C`: the inhibition result in experiment [3], in experiment [4], in experiment [5] and in experiment [6] was “Active” each time.
Turning to `Oc1ccc2c(ccn2Cc2ccccc2)c1CN1CCC(N2CCCCC2)CC1`, in experiment [1], the IC50 worked out at 17000 nM.
In turn, `Oc1ccc2oc(-c3cccc(Cl)c3)cc2c1CN1CCC(N2CCCCC2)CC1` yielded an IC50 in experiment [1] of 920 nM.
On the same count and under the same terms, with `Oc1ccc2oc(-c3ccccc3)nc2c1CN1CCC(N2CCCCC2)CC1` the figure was 6500 nM; with `Oc1ccc2oc(-c3ccco3)cc2c1CN1CCC(N2CCCCC2)CC1`, 4000 nM.
Still for that read-out and setting: with `c1ccc(-c2cc3c(CN4CCC(N5CCCCC5)CC4)nccc3o2)cc1` the figure was 18000 nM; with `COc1cccc(-c2cc3c(CN4CCC(N5CCCCC5)CC4)c(O)ccc3o2)c1`, 2000 nM; with `COc1ccc(-c2cc3c(CN4CCC(N(C)C)CC4)c(O)ccc3o2)cc1`, 1200 nM.
Still for that read-out and setting: with `COc1ccc2oc(-c3ccccc3)cc2c1CN1CCC(N2CCCCC2)CC1` the figure was 2500 nM.
The compound `Oc1ccc2oc(-c3ccccc3OCc3ccccc3)cc2c1CN1CCC(N2CCCCC2)CC1` returned an IC50 in [1] of 380 nM. The result in [2] and in experiment [8] was Active.
As for `c1ccc(-c2cc3c(CN4CCC(N5CCCCC5)CC4)cccc3o2)cc1`, the IC50 in experiment [1] came out at 7500 nM.
As for `Oc1ccc2[nH]c(-c3ccccc3)nc2c1CN1CCC(N2CCCCC2)CC1`, in experiment [1], the IC50 came to 21000 nM.
The same measure, in the same setting: with `Oc1ccc2oc(-c3ccc(Cl)c(Cl)c3)cc2c1CN1CCC(N2CCCCC2)CC1` the figure was 2300 nM; with `COc1ccccc1-c1cc2c(CN3CCC(N4CCCCC4)CC3)c(O)ccc2o1`, 1300 nM; with `CN(C)Cc1c(O)ccc2oc(-c3ccccc3)cc12`, 32000 nM.
`COc1ccc2oc(-c3ccccc3OCc3ccccc3)cc2c1CN1CCC(N(C)C)CC1` registered an IC50 in experiment [1] of 460 nM. The result in experiment [2] and in experiment [8] was Active. The inhibition result in experiment [3], in experiment [4], in experiment [5] and in [6] was “Active” each time.
Compound `Oc1ccc2oc(-c3ccccc3)cc2c1CN1CCC(N2CCCCC2)CC1` had an IC50 in [1] of 1400 nM. Moreover, the outcome in experiment [2] and in experiment [8] was Active.
The compound `OCc1c(-c2ccccc2)oc2ccc(O)c(CN3CCC(N4CCCCC4)CC3)c12` showed an IC50 in experiment [1] of 3400 nM.
Same read-out and setting: with `COc1ccc(-c2cc3c(CN4CCC(N5CCCCC5)CC4)c(O)ccc3o2)c(OC)c1` the figure was 1100 nM.
